For test [1], the species on record is Rattus norvegicus. Description: Complete remission of DMBA-induced hormone-dependent mammary carcinoma tumors in rats at 9 mg. Type of test: functional. In a few lines: (§1)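 Female SD rats bearing DMBA-induced, hormone-dependent mammary adenocarcinoma, with at least one tumor >140 mm², were grouped in tens. Dosing was sc per kg body weight: a single dose daily Monday–Thursday and a double dose Friday. Ovariectomy served as the comparison arm. Complete remission was defined as a tumor no longer palpable. Body weight and tumor area changes were also recorded.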

The species named for test [2] is Rattus norvegicus. As to the kind of experiment: Number of DMBA-induced hormone-dependent mammary carcinoma tumors in ovariectomised rats. Type of test: functional. The gist of the method: (§2)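 DMBA-induced, hormone-dependent mammary adenocarcinoma in SD rats, with ovariectomy as the treatment. Rats bearing at least one tumor >140 mm² were placed in groups of ten. Tumors were counted at the start and as new tumors. Responses were scored as complete remission, partial remission (≥50% size reduction), no change or progression, with % change in tumor area and body weight.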

The species entered for test [3] is Rattus norvegicus. Description: Partial remission of DMBA-induced hormone-dependent mammary carcinoma tumors in ovariectomised rats. Type of test: functional. In a few lines: as §2
The species entered for test [4] is Rattus norvegicus. As to the kind of experiment: Percent unchanged tumor size of DMBA-induced hormone-dependent mammary carcinoma tumors in rats at 9 mg. Type of test: functional.
The species entered for test [5] is Rattus norvegicus. Description: Initial tumor number of DMBA-induced hormone-dependent mammary carcinoma in rats at 9 mg. In kind it is functional. The gist of the method: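 DMBA-induced, hormone-dependent mammary adenocarcinoma in SD rats. Rats bearing at least one tumor >140 mm² were placed in groups of ten. Compound was given sc as a single dose (mg/kg) daily Monday–Thursday and a double dose on Friday. Tumors were counted at the start and as new tumors; responses were scored as complete remission (not palpable), partial remission (≥50% reduction), no change or progression. Tumor area and body weight were recorded as % change.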

For test [6], the system named is MCF7. Description: Inhibition of estrogen receptor positive MCF-7 cell proliferation as percent treated/control cell number after 10 days at 10e-6 M. In kind it is functional, Homo sapiens. The gist of the method:
(§3)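 MCF-7 cells were grown in McCoy's 5a medium with fetal bovine serum stripped by DCC (0.5 h, 45 °C). Compounds were dissolved in ethanol (final ≤0.5%) and diluted in complete medium. Cells were seeded at 5×10^4 cells/plate. On day 10, three replicate plates per group were counted by Coulter counter, three counts per plate. Percent T/C = test/control. In a retest, compounds were given at 10^-7 M with 17β-estradiol at 10^-7 or 10^-8 M.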

Test [7] deals with MCF7. Description: Inhibition of estrogen receptor positive MCF-7 cell proliferation as percent treated/control cell number after 10 days at 10e-7 M. In kind it is functional, Homo sapiens. The gist of the method:
as §3

In test [8] the test system is MCF7. Description: Inhibition of estrogen receptor positive MCF-7 cell proliferation as percent treated/control cell number after 10 days at 10e-7 M with 10e-7 M 17-beta-estradiol. Type of test: functional, Homo sapiens. In a few lines:
as §3

Test [9] concerns MCF7. Description: Inhibition of estrogen receptor positive MCF-7 cell proliferation as percent treated/control cell number after 10 days at 10e-8 M. In kind it is functional, Homo sapiens. The gist of the method:
as §3

In test [10] the test system is MCF7. As to the kind of experiment: Inhibition of estrogen receptor positive MCF-7 cell proliferation as cell number after 10 days at 10e-8 M. In kind it is functional, Homo sapiens. The gist of the method: as §3
Test [11] has as its system MCF7. Description: Inhibition of estrogen receptor positive MCF-7 cell proliferation as cell number after 10 days at 10e-9 M. In kind it is functional, Homo sapiens. In a few lines:
as §3

Test [12] has as its system MCF7. As to the kind of experiment: Inhibition of estrogen receptor positive MCF-7 cell proliferation as percent treated/control cell number after 10 days at 10e-9 M. In kind it is functional, Homo sapiens. In a few lines: as §3
Test [13] deals with MCF7. As to the kind of experiment: Inhibition of estrogen receptor positive MCF-7 cell proliferation as cell number after 10 days at 10e-6 M. Type of test: functional, Homo sapiens. In a few lines:
as §3

For test [14], the system named is MCF7. Description: Inhibition of estrogen receptor positive MCF-7 cell proliferation as cell number after 10 days at 10e-7 M and 10e-8 M 17-beta-estradiol. Type of test: functional, Homo sapiens. In a few lines: as §3
In test [15] the test system is MCF7. As to the kind of experiment: (§4) Inhibition of estrogen receptor positive MCF-7 cell proliferation as cell number after 10 days at 10e-7 M. Type of test: functional, Homo sapiens. In a few lines:
as §3

Test [16] has as its system MCF7. The test is described as §4. Type of test: functional, Homo sapiens. In a few lines: as §3
This is another data set of the same source.

For test [17], the species on record is Mus musculus. Description: Vaginal cornification test in mice at 0 ug; predominant cellular component leucocytes (diestrus). Type of test: functional, organism-based. In a few lines: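 Female NMRI mice (~15 g) were ovariectomized; castration was confirmed at 10 days by leucocyte smears. Mice were primed with estradiol 3-benzoate 0.2 μg, and only responders showing estrus were kept. Groups of three received sc test compound in 0.1 mL olive oil daily for 3 days. Saline vaginal smears were taken 6, 24, 30, 48 and 54 h after the last dose and scored by Allen-Doisy.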

In test [18] the target is T1, Estrogen receptor (Mus musculus) (UniProt O08537+P19785). As to the kind of experiment: Estrogenic activity in uterotrophic test in mice at 0 ug. Type of test: functional. In a few lines: (§5)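 Uterine growth stimulation in immature female NMRI mice, 20 days old (14.5 ± 1.2 g), 10 per group. Test compound in 0.1 mL olive oil was given sc daily for 3 days. Uteri were excised 24 h after the final injection and weighed. Effect is reported as mean ± SD.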
T1 sequence (O08537 whole entry, looked up): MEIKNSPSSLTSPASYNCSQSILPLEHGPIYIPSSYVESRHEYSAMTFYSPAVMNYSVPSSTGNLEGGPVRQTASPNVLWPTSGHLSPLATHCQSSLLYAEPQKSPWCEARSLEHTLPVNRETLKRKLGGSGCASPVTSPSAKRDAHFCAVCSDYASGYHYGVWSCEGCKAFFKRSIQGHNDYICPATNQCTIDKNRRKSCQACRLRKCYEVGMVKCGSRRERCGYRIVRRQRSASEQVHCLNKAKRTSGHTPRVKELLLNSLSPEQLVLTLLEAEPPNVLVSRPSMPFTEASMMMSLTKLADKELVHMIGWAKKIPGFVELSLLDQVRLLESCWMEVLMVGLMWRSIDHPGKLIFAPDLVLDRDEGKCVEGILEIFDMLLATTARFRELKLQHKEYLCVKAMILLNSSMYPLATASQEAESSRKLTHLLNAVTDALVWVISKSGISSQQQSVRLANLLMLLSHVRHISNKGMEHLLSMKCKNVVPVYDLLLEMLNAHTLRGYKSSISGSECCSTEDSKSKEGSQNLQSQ
T1 sequence (P19785 whole entry, looked up): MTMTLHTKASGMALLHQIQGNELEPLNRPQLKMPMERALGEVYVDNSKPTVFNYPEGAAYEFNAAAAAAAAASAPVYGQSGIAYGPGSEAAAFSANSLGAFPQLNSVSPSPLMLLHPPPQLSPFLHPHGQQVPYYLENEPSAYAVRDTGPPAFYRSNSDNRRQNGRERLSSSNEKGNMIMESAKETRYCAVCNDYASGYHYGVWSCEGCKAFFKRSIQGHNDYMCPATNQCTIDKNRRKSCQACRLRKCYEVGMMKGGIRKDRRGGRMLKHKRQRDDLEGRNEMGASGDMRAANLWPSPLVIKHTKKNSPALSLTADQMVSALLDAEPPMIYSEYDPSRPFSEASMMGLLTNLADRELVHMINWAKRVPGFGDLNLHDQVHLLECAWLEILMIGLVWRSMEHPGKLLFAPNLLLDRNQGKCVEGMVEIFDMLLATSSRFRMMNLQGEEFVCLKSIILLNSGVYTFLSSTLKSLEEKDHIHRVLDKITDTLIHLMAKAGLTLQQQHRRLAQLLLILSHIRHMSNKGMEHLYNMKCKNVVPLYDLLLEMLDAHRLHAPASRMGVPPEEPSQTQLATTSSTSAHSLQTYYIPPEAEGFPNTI

Test [19] addresses T1, Estrogen receptor (Mus musculus). Description: Estrogenic activity in uterotrophic test in mice at 1500 ug. Type of test: functional. The gist of the method:
as §5

Test [20] shares this target. Description: Estrogenic activity in uterotrophic test in mice at 90 ug. Type of test: functional. In a few lines:
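Immature (20-day-old) female NMRI mice, 14.5 ± 1.2 g, randomized into groups of 10. Given the test compound sc daily for 3 days in 0.1 mL olive oil. Uteri removed 24 h after the last injection; uterine weight taken as the read-out, means ± SD. Dose in μg.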

The target is the same in test [21]. Description: Inhibitory activity in mouse uterine weight test at 0.1 ug. Type of test: functional. In a few lines:
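Antiuterotrophic (Dorfman) assay in immature 20-day-old female NMRI mice, groups of 10. Uterine growth was stimulated with estrone (0.1 μg) and the test compound was given alongside it, sc daily for 3 days in 0.1 mL olive oil. Uteri were taken 24 h after the last dose. Uterine weight is reported as means ± SD and inhibition as % of the estrone-stimulated response.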

Test [22] shares this target. Description: Inhibitory activity in mouse uterine weight test at 500 ug. Type of test: functional. In a few lines:
(§6)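 Immature female NMRI mice, 20 days old (14.5 ± 1.2 g), in random groups of 10. They received sc injections daily for 3 days of 0.1 mL olive oil containing test compound, with estrone 0.1 μg given to stimulate uterine growth. Uteri were removed 24 h after the last injection and weighed (mean ± SD). Result is percent inhibition of the estrone-stimulated uterine weight gain.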

Test [23] deals with MCF7. Description: Inhibition of estrogen receptor positive MCF-7 cell proliferation as percent treated/control cell number after 10 days at 10e-7 M and 10e-8 M 17-beta-estradiol. In kind it is functional, Homo sapiens. In a few lines:
as §3

Test [24] has as its system Estrogen receptor (Bos taurus). Description: Displacement of [3H]estradiol from calf estrogen receptor. In general terms: Loss of bound radioactivity is the signal in a displacement assay; it reports binding, not function.
The species named for test [25] is Rattus norvegicus. Description: Complete remission of DMBA-induced hormone-dependent mammary carcinoma tumors in rats at 4 mg. In kind it is functional. In a few lines: as §1
The species named for test [26] is Rattus norvegicus. Description: Percent change in body weight DMBA-induced hormone-dependent mammary carcinoma tumors in rats at 4 mg for 7 days. Type of test: functional.
The species named for test [27] is Rattus norvegicus. Description: Percent unchanged tumor size of DMBA-induced hormone-dependent mammary carcinoma tumors in rats at 2 mg. In kind it is functional.
The species named for test [28] is Rattus norvegicus. Description: Progression of DMBA-induced hormone-dependent mammary carcinoma tumors in rats at 4 mg. Type of test: functional.
For test [29], the target named is T1, Estrogen receptor (Mus musculus). As to the kind of experiment: Estrogenic activity in uterotrophic test in mice at 24 ug (experiment 2). In kind it is functional. The gist of the method: as §5
The species entered for test [30] is Rattus norvegicus. As to the kind of experiment: Percent change in body weight DMBA-induced hormone-dependent mammary carcinoma tumors in rats at 2 mg for 7 days. In kind it is functional. In a few lines:
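Sprague-Dawley rats with DMBA-induced, hormone-dependent mammary adenocarcinoma; animals with at least one tumor over 140 mm² were grouped in tens. Dosed subcutaneously in mg/kg body weight: a single daily dose Monday to Thursday, doubled on Friday. Percent change in body weight was recorded over the test alongside tumor area and remission counts, with untreated controls.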

Test [31] deals with T1, Estrogen receptor (Mus musculus). Description: Inhibitory activity in mouse uterine weight test at 500 ug (experiment 2). Type of test: functional. The gist of the method: as §6

Several values for one entry are separate records, joined by “and”; a condition that tells them apart may be missing. Identical values can stand only once. Activity calls are given as the source filed them.

What is called T/C is the result in the treated group divided by that in the control group, in per cent. Broadly, the inhibition is the share of the control response that was lost under treatment. Low readings indicate a weak effect, high ones a strong effect. Consider `CCCC(c1cccc(O)c1)C(CCC)c1cccc(O)c1` (stereo not given), for which the Tumors came to 52% in [1], 10% in [3] and 9% in test [4]. The No. of tumors in test [2] was found to be 2; in [5] it was 22. Also, the T/C is 53% in [6]; 66% and 68% in test [7]; 84% in test [8]; 78% in [9]; 71% in test [12]; 93% in [23]. The Cell number in [10] turned out to be 34300; in test [11], 30700; in test [13], 23300; in [14], 6100; in [15] it was 4300; in test [16] it was 29700. In addition, in [17], the result was inactive. In addition, the Effect came to 11.4 in test [18], 28 in test [19] and 17.6 in test [20]. For the same compound, the inhibition in [21] stood at 5%; in test [22], 50%. In test [24], this compound showed a Ka of 9.1e+07 M⁻¹.
For the compound `CCC(c1cccc(O)c1)C(CC)c1cccc(O)c1` (stereo in doubt; 20), the Tumors worked out at 46% in test [25], 30% in test [27] and 10% in [28]. Also, the Change is given as -5.3% in test [26] and -1.5% in test [30]. Moreover, the T/C in test [6] was 27%; in test [7], 70% and 63%; in [8], 84%; in test [9], 64%; in test [12], 73%; in [23], 78%. In addition, the Cell number in test [10] is 27900; in test [11], 32100; in test [13] it was 11900; in test [14], 5100; in test [15], 4700; in test [16] it was 27700. For the same compound, in [17], the result was inactive. The Effect in test [29] worked out at 18.5. The compound also came in with an inhibition in test [31] of 40%. The same compound registered a Ka in test [24] of 2e+08 M⁻¹.
